This excerpt belongs to a sample that is enriched for hits.
INS-1E rescue – rescue of cytokine-induced death in INS-1E beta cells; protection from cytokine-induced ATP loss, % at 10 µM; 20,000 compounds, 0.1% hits; INS-1E cytokine-induced death, ATP luminescence, 48 h; normalised: neutral wells 0, positive control 100;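 active means mean replicate protection from cytokine-induced ATP loss at least 50% and at least 75% of replicates each reaching 50%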
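assay system = INS-1E rat insulinoma cells | amount = 8000 cells per well | medium = phenol-red-free RPMI with 5% fetal bovine serum | doses = one compound concentration, pin transfer | timing = 48 h cytokine plus compound treatment, 10 min reagent incubation | also added = IL-1β, TNF-α and IFN-γ cytokine mix | signal = CellTiter-Glo luminescence measuring cellular ATP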
A1 apoptosis 2 – A1 inhibition read as caspase activation; MEF A1-2A-BIM cells, caspase-Glo luminescence, 3 h; percent of clofoctol response, DMSO zero; caspase activation, % (no concentration beside the values); 24,000 tested, under 10 active; AID 2465; in the data active means caspase activation above about 5.9%
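System: mouse embryonic fibroblasts co-expressing A1 and BIM (A1-2A-BIM), primed for A1 dependence; amount: 2500 cells/well; doses: 50 nL pinned compound; schedule: cells settled overnight, compound exposure 3 h at 37 °C, 5% CO2; detection: Caspase-Glo 3/7 luminescence, 1 h at room temperature; read-out: Caspase-3/7 activation, seen as rise in luminescence signal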
T cruzi intra – intracellular Trypanosoma cruzi inhibition; activity score (inhibition), % at 5.01 µM; intracellular Trypanosoma cruzi in host cells, plate reader; AID 651903; 22,000 compounds, 4.9% hits; in the data active means activity score above about 55%;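 further: parasites and compound incubated about four days before reading; 0% = median of neutral control wells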
An asterisk follows results filed as active.

`C[C@@H]1CCCCO[C@@H](CN(C)C(=O)Nc2ccc(F)cc2)[C@@H](C)CN([C@H](C)CO)C(=O)c2cc(NC(=O)Nc3ccc(C(F)(F)F)cc3)ccc2O1` gave INS-1E rescue -4.3 and T cruzi intra 64.3*.
C[C@H](CO)N1C[C@H](C)[C@@H](CN(C)Cc2ccc(Oc3ccccc3)cc2)Oc2ccc(NC(=O)CCCCCC(=O)Nc3ccccc3N)cc2C1=O was read as INS-1E rescue 4.6 and T cruzi intra 12.6.
For Cc1[nH]cnc1/C=N/NC(=O)c1ccccn1 the results were INS-1E rescue -117.5, A1 apoptosis 2 -1.5 and T cruzi intra 47.7.
Cc1ccc(S(=O)(=O)N(C)C[C@@H]2Oc3ccc(NC(=O)Nc4cccc5ccccc45)cc3CC(=O)N([C@@H](C)CO)C[C@@H]2C)cc1 was read as INS-1E rescue -15.4 and T cruzi intra -6.2.
Screening COc1cc2c(cc1OC)CN(C(=O)[C@@H]1[C@H]3C(=O)O[C@H](c4ccccc4)[C@H](c4ccccc4)N3[C@H](c3ccccc3OCCO)[C@@]13C(=O)Nc1ccc(C#CCCO)cc13)CC2 returned A1 apoptosis 2 -1.5.
For COc1ccc(S(=O)(=O)N(C)C[C@H]2Oc3ccc(NC(=O)Nc4ccc(C(F)(F)F)cc4)cc3CC(=O)N([C@H](C)CO)C[C@@H]2C)cc1 the results were A1 apoptosis 2 1.8.
For C[C@@H]1CN([C@H](C)CO)C(=O)c2cccc(NC(=O)NC3CCCCC3)c2O[C@H]1CN(C)Cc1ccccc1 the results were INS-1E rescue 7.7, A1 apoptosis 2 -1.6 and T cruzi intra 23.3.
Screening C[C@H]1CN([C@@H](C)CO)C(=O)c2cccc(NC(=O)c3ccncc3)c2O[C@@H]1CN(C)Cc1ccc2c(c1)OCO2 returned INS-1E rescue -5.3, A1 apoptosis 2 -0.2 and T cruzi intra 78.2*.
Screening C[C@H]1CN([C@@H](C)CO)C(=O)Cc2cc(NC(=O)Nc3ccc(C(F)(F)F)cc3)ccc2O[C@H]1CN(C)CC1CC1 returned INS-1E rescue 3.9, A1 apoptosis 2 -1.5 and T cruzi intra 9.7.
For C[C@@H]1CCCCO[C@@H](CN(C)Cc2ccc(Cl)c(Cl)c2)[C@@H](C)CN([C@H](C)CO)C(=O)c2cc(NS(=O)(=O)c3cccs3)ccc2O1 the results were INS-1E rescue -53.1, A1 apoptosis 2 -0.9 and T cruzi intra 67.7*.
O=C(O)CCCCCCC(=O)N/N=C/c1ccccc1Cl was read as INS-1E rescue 12.5 and T cruzi intra -17.4.
Screening C[C@H]1CN([C@@H](C)CO)C(=O)c2cc(NS(=O)(=O)c3ccccc3)ccc2O[C@H]1CN(C)S(=O)(=O)c1ccc(Cl)cc1 returned INS-1E rescue 0.3, A1 apoptosis 2 1.5 and T cruzi intra -7.1.
For C=C(C)[C@@H]1CC=C(/C=N/NC(=O)c2ccc(C(=O)NO)cc2)CC1 the results were INS-1E rescue 17.3 and T cruzi intra -5.8.
`CC(C)(C)OC(=O)NC1(/C=N/NC(=O)CCCCCC(=O)O)CCCC1` gave INS-1E rescue 3.9, A1 apoptosis 2 -0.4 and T cruzi intra -14.6.
`COC(=O)C(CC#Cc1ccc2c(c1)[C@]1(C(=O)N2)[C@H](c2ccc(OCCO)cc2)N2[C@H](c3ccccc3)[C@H](c3ccccc3)OC(=O)[C@H]2[C@@H]1C(N)=O)C(=O)OC` gave A1 apoptosis 2 -0.5.
C[C@H](CO)N1C[C@H](C)[C@@H](CN(C)Cc2ccc(-c3ccccc3)cc2)Oc2c(NC(=O)NC3CCCCC3)cccc2C1=O was read as INS-1E rescue -19.5 and T cruzi intra 68.2*.
`O=C(CCCCCCC(=O)N/N=C/c1cc(O)ccc1[N+](=O)[O-])NO` gave A1 apoptosis 2 1.2.
`C[C@H](CO)N1C[C@H](C)[C@H](CN(C)S(=O)(=O)c2ccc(Oc3ccccc3)cc2)OCc2cnnn2CCCC1=O` gave INS-1E rescue 8.4, A1 apoptosis 2 0.1 and T cruzi intra 70.4*.
COc1cccc(OC)c1/C=N/NC(=O)CCCCCC(=O)NO was read as A1 apoptosis 2 -0.8.
C[C@@H]1CN([C@@H](C)CO)C(=O)Cc2cc(NC(=O)Nc3cccc4ccccc34)ccc2O[C@H]1CN(C)Cc1ccccc1 was read as A1 apoptosis 2 0.8.
Cc1ccc(S(=O)(=O)N(C)C[C@H]2Oc3ccc(NC(=O)Nc4ccc(C(F)(F)F)cc4)cc3CC(=O)N([C@@H](C)CO)C[C@H]2C)cc1 was read as INS-1E rescue -35.9, A1 apoptosis 2 1.2 and T cruzi intra 57.8*.
For Cc1ccc(/C=N/NC(=O)CCCCCCC(=O)Nc2ccccc2O)o1 the results were INS-1E rescue 9.0, A1 apoptosis 2 1.1 and T cruzi intra -3.7.
`C[C@@H]1CN([C@@H](C)CO)C(=O)Cc2cc(NC(=O)Cc3cn(C)c4ccccc34)ccc2O[C@@H]1CN(C)Cc1ccc(C(F)(F)F)cc1` gave INS-1E rescue 0.1, A1 apoptosis 2 -1.0 and T cruzi intra 63.4*.
C[C@H](CO)N1C[C@H](C)[C@@H](CN(C)Cc2ccc(C(=O)Nc3ccccc3N)cc2)Oc2c(NS(=O)(=O)c3ccc(Cl)cc3)cccc2C1=O was read as INS-1E rescue -14.8 and T cruzi intra 49.3.
For COc1ccc(Br)cc1/C=N/NC(=O)CCCCCC(=O)Nc1ccccc1O the results were INS-1E rescue -4.9, A1 apoptosis 2 -0.2 and T cruzi intra 10.6.
COCC1=C2[C@@H](c3ccccc3)OB(O)C[C@@H]2[C@@H]2C(=O)N(C)C(=O)[C@@H]2C1 was read as A1 apoptosis 2 0.3.
C[C@@H]1CN([C@H](C)CO)C(=O)c2cccc(NC(=O)NC3CCCCC3)c2O[C@H]1CN(C)Cc1ccc(Oc2ccccc2)cc1 was read as INS-1E rescue -38.0 and T cruzi intra 61.0*.
For Cc1ccc(S(=O)(=O)Nc2ccc3c(c2)CC(=O)N([C@@H](C)CO)C[C@@H](C)[C@H](CN(C)Cc2ccc(C(F)(F)F)cc2)O3)cc1 the results were A1 apoptosis 2 -0.3.
For C[C@@H]1CCCCO[C@H](CN(C)C(=O)Nc2ccc(C(F)(F)F)cc2)[C@@H](C)CN([C@H](C)CO)C(=O)c2cc(NC(=O)Nc3ccc4c(c3)OCO4)ccc2O1 the results were INS-1E rescue -22.3 and T cruzi intra 59.1*.
For COc1ccc(NC(=O)Nc2cccc3c2O[C@@H](CN(C)Cc2ccc(C(=O)Nc4ccccc4N)cc2)[C@H](C)CN([C@@H](C)CO)C3=O)cc1 the results were INS-1E rescue -1.9 and T cruzi intra 77.4*.
Screening C[C@H](CO)N1C[C@H](C)[C@H](CN(C)C)Oc2ncc(C#Cc3ccccc3)cc2C1=O returned A1 apoptosis 2 0.0 and T cruzi intra 78.5*.
For Cc1ccc(O)c(/C=N/NC(=O)c2ccccc2O)c1 the results were INS-1E rescue -135.2 and T cruzi intra 43.8.
`C[C@@H]1CN([C@@H](C)CO)C(=O)Cc2cc(NC(=O)Nc3cccc4ccccc34)ccc2O[C@H]1CN(C)CC1CC1` gave A1 apoptosis 2 0.6.
